# ChEMBL document CHEMBL2176927 (J Med Chem, 2012)
# Activity calls are given as the source filed them. The rule behind the calls is not given here.
# Columns and labels:
# PC-3 [1] = assay: Antitumor activity against human PC3 cells xenografted mouse assessed as tumor growth inhibition at […] to 100 mg/kg, po bid for 14 days; type: functional, organism-based
# In short: (§1)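 Female NCR.nude mice with subcutaneous NCI-PC3 flank tumours, dosed orally once daily (or twice daily at the same daily total) for 14 days from a mean tumour volume of 200 mm3; 5 mice/group. Caliper volume is (L x W x W)/2, measured twice weekly.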
# PC-3 [2] = assay: Antitumor activity against human PC3 cells xenografted mouse assessed as tumor growth inhibition at 50 mg/kg, po qd for 14 days; type: functional, organism-based; design: dose 50 mg/kg; in short: as §1
# Mus musculus [3] = assay: Toxicity in human PC3 cells xenografted mouse assessed as reduction of body weight at 200 mg/kg, po qd for 14 days; type: organism-based, PC-3; design: dose 200 mg/kg, route oral; scale not given: the % may be the effect or the level left; conditions: in vivo, 336 h
# In short: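 Same PC3 s.c. xenograft in nude mice with QD oral dosing, 5 animals per group. Body weight was measured twice weekly; loss above 10% is the protocol limit for tolerated doses and triggers a dosing holiday.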
# PC-3 [4] = assay: Antitumor activity against human PC3 cells xenografted mouse assessed as tumor growth inhibition at 6.25 to 100 mg/kg, po qd for 14 days; type: functional, organism-based; in short: as §1
# [5] = Oral bioavailability in mouse at 5 mg/kg; type: ADME, organism-based; conditions: in vivo
# [6] = AUC in mouse at 5 mg/kg, po; type: ADME, organism-based; design: dose 5 mg/kg, route oral; conditions: plasma
# [7] = Half life in mouse at 1 mg/kg, iv; type: ADME, organism-based; design: dose 1 mg/kg, route intravenous; conditions: in vivo
# [8] = Volume of distribution at steady state in mouse at 1 mg/kg, iv; type: ADME, organism-based; design: dose 1 mg/kg, route intravenous; conditions: in vivo, read-out: Vdss
# [9] = Clearance in mouse at 1 mg/kg, iv; type: ADME, organism-based; design: dose 1 mg/kg, route intravenous; conditions: in vivo
# [10] = Plasma protein binding in mouse; type: ADME, cell-free; conditions: read-out: PPB (converted)
# [11] = Plasma protein binding in human; type: ADME, cell-free; conditions: read-out: PPB (converted)
# [12] = Plasma protein binding in rat; type: ADME, cell-free; conditions: read-out: PPB (converted)
# [13] = Clearance in mouse liver microsomes; type: ADME, Microsome
# In short: (§2)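 Hepatic clearance (Clhep) predicted from incubation with human, rat or mouse liver microsomes.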
# [14] = Clearance in rat liver microsomes; type: ADME, Microsome; in short: as §2
# [15] = Clearance in human liver microsomes; type: ADME, Microsome; in short: as §2
# Cytochrome P450 2C19 = Cytochrome P450 2C19 (Homo sapiens, UniProt P33261); assay: Inhibition of CYP2C19-mediated mephenytoin metabolism; type: ADME; conditions: recombinant enzyme
# Chain of Cytochrome P450 2C19 (P33261 whole entry): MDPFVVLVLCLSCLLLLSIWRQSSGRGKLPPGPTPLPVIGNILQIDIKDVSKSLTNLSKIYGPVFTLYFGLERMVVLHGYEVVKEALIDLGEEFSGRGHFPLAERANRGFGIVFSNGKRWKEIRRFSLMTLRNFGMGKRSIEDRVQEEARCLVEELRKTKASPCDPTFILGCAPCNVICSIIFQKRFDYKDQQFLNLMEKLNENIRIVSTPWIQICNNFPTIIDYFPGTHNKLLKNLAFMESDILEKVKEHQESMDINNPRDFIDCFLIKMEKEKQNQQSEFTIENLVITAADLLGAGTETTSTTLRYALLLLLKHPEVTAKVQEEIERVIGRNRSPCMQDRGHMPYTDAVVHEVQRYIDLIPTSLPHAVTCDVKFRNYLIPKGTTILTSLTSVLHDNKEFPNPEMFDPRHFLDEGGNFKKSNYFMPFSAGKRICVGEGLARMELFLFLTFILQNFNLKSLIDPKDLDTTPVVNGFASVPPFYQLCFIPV
# Cytochrome P450 1A2 = target: T1, Cytochrome P450 1A2 (Homo sapiens, UniProt P05177); assay: Inhibition of CYP1A2-mediated phenacetin metabolism; type: ADME; conditions: recombinant enzyme
# T1 sequence (P05177 whole entry): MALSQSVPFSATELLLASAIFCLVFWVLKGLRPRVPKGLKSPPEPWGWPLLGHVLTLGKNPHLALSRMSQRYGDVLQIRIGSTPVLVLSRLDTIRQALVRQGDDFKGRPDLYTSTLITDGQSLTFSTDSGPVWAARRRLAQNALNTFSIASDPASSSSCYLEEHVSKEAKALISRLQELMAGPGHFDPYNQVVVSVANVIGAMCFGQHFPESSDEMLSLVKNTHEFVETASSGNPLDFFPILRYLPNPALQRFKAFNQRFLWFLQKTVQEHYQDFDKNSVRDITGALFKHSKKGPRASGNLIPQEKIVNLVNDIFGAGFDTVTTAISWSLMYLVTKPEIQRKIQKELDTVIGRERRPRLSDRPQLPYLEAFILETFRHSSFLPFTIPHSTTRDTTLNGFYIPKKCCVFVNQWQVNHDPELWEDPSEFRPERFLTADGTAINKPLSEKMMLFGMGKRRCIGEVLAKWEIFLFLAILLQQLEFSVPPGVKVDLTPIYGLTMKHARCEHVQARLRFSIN
# Cytochrome P450 2C9 = Cytochrome P450 2C9 (Homo sapiens, UniProt P11712); assay: Inhibition of CYP2C9-mediated warfarin metabolism; type: ADME; conditions: recombinant enzyme
# Chain of Cytochrome P450 2C9 (P11712 whole entry): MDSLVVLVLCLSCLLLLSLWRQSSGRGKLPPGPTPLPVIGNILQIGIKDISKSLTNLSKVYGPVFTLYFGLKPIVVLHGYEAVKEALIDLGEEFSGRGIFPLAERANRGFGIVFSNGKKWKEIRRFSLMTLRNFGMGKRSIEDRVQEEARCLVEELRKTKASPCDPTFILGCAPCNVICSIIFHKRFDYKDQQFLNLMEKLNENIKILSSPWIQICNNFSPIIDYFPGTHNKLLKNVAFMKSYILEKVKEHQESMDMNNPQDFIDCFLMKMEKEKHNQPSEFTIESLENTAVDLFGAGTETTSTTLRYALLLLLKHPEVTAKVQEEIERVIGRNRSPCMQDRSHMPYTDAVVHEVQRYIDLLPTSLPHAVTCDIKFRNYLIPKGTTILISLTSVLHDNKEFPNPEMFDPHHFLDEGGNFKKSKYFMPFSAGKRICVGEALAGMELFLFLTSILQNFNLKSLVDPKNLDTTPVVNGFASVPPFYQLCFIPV
# Cytochrome P450 2D6 = Cytochrome P450 2D6 (Homo sapiens, UniProt P10635); assay: Inhibition of CYP2D6-mediated dextromethorphan metabolism; type: ADME; conditions: recombinant enzyme
# Chain of Cytochrome P450 2D6 (P10635 whole entry): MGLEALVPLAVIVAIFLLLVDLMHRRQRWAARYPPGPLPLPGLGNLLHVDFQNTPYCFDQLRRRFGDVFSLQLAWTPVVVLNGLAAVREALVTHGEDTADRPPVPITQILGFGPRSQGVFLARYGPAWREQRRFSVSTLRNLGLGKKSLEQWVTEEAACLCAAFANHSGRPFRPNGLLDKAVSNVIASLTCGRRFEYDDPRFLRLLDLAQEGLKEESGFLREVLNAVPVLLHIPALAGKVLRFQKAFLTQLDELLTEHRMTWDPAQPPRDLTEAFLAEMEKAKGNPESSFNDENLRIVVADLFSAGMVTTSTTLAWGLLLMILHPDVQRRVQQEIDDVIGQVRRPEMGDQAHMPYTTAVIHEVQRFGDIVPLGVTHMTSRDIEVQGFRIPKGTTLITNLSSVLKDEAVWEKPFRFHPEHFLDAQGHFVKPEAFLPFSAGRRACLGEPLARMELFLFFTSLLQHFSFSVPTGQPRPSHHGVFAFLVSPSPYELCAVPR
# Cytochrome P450 3A4 = Cytochrome P450 3A4 (Homo sapiens, UniProt P08684); assay: Inhibition of CYP3A4-mediated midazolam and testosterone metabolism; type: ADME; conditions: recombinant enzyme
# Chain of Cytochrome P450 3A4 (P08684 whole entry): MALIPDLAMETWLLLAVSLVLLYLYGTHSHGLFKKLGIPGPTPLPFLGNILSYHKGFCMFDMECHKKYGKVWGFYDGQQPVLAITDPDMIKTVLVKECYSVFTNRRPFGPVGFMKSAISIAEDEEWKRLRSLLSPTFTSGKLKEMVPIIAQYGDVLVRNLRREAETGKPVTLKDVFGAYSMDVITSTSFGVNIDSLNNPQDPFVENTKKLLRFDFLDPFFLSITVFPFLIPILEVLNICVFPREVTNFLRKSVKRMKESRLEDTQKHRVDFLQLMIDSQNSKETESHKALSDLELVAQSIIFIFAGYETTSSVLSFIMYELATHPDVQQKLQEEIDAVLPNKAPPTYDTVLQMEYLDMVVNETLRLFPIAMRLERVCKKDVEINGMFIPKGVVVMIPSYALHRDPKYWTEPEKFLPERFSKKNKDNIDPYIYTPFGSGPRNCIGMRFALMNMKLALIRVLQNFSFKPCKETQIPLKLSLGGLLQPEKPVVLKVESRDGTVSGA
# [16] = Cytotoxicity against human MCF7/neo expressing HER2 after 3 days; type: functional
# PC-3 [17] = assay: Cytotoxicity against human pTEN deficient PC3 after 3 days; type: functional, cell-based; conditions: PC-3, 72 h
# [18] = Inhibition of mTORC2 in human pTEN deficient NCI-PC3 cells assessed as reduction of Akt phosphorylation at Ser473; type: cell-based
# Mus musculus [19] = species on record: Mus musculus; conditions: U-87MG ATCC, 100 mg/kg
# Mus musculus [20] = species on record: Mus musculus; conditions: U-87MG ATCC, 100 mg/kg; remark: listed apart in the source
# Mus musculus [21] = species on record: Mus musculus; conditions: PC-3, 25 to 100 mg/kg
# Mus musculus [22] = species on record: Mus musculus; conditions: PC-3, 25 to 100 mg/kg; remark: listed apart in the source
# PC-3 [23] = assay: Antitumor activity against human PC3 cells xenografted mouse assessed as tumor growth inhibition at 10 mg/kg, po qd for 14 days; type: functional, organism-based; design: dose 10 mg/kg
# In short: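 Female NCR.nude mice implanted s.c. in right hind flank with NCI-PC3 cells (5 × 10^6 in Hank's balanced salt solution). Dosing started QD at average tumor volume 200 mm3, 5 mice per group. Body weight recorded twice weekly; 10% body weight loss was the limit for tolerated doses, and mice were euthanized at 20% loss or tumor volume 2000 mm3.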
# Mus musculus [24] = assay: Inhibition of mTORC2 in human U87 cells xenografted mouse assessed as reduction of phosphorylated Akt level at 10 mg/kg, po after 24 hrs; type: functional, organism-based; design: dose 10 mg/kg; conditions: U-87MG ATCC
# In short: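 U87 glioma (PTEN-deficient) tumor-bearing mice, four per compound and time point. Tumor and blood were sampled over 24 h. Phospho-Akt was measured in duplicate samples per mouse and expressed relative to time-matched vehicle controls; mean ± one SD.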
# Mus musculus [25] = assay: Inhibition of mTORC1 in human U87 cells xenografted mouse assessed as reduction of phosphorylated p70S6K level at 10 mg/kg, po after 24 hrs; type: functional, organism-based; design: dose 10 mg/kg; conditions: U-87MG ATCC
# Mus musculus [26] = assay: Inhibition of mTORC2 in human PC3 cells xenografted mouse assessed as reduction of phosphorylated Akt level at 10 mg/kg, po after 6 hrs; type: functional, organism-based; design: dose 10 mg/kg; conditions: PC-3
# In short: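 NCI-PC3 s.c. xenografts in female NCR.nude mice grown to about 500 mm3, then randomized (n = 4). Oral suspension in 0.5% methylcellulose/0.2% Tween 80. Tumors were lysed, normalized by BCA assay, and loaded at 20 µg/well. pAkt Ser473 and total Akt were measured in duplex on Meso Scale electrochemiluminescence in duplicate per mouse, relative to time-matched vehicle mean.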
# Mus musculus [27] = assay: Inhibition of mTORC1 in human PC3 cells xenografted mouse assessed as reduction of phosphorylated p70S6K level at 10 mg/kg, po after 6 hrs; type: functional, organism-based; design: dose 10 mg/kg; conditions: PC-3
# [28] = Selectivity ratio of Ki for PI3Kalpha to Ki for mTOR
Compound,bioavailability [5] [%],AUC [6] [nM·h],half-life [7] [min],Vd [8] [L/kg],clearance [9] [L/h/kg],CLhep predicted [13] [L/h/kg],CLhep predicted [14] [L/h/kg],CLhep predicted [15] [L/h/kg],inhibition (INH) (Cytochrome P450 2C19),inhibition (INH) (Cytochrome P450 1A2),inhibition (INH) (Cytochrome P450 2C9),inhibition (INH) (Cytochrome P450 2D6),inhibition (INH) (Cytochrome P450 3A4),IC50 [16] [µM],IC50 (PC-3 [17]) [µM],IC50 [18] [µM],also measured
CCNC(=O)Nc1ccc(-c2nc3c(c(N4CCOC[C@@H]4C)n2)CCN(c2ncccn2)C3)cc1,42,2000,102,1.2,2.16,3.66,1.98,0.9,Not Active,Not Active,Not Active,Not Active,Not Active,0.057,0.15,0.0033,TGI (PC-3 [1]): Active; TGI (PC-3 [2]): Active; Activity (Mus musculus [3]): 10%; TGI (PC-3 [4]): Active; fraction unbound [10]: 0.01; fraction unbound [11]: 0.02; fraction unbound [12]: 0.03; inhibition (Mus musculus [19]): inactive; inhibition (Mus musculus [20]): inactive; inhibition (Mus musculus [21]): Active; inhibition (Mus musculus [22]): Active
CO[C@H]1C[C@@H]2CC[C@@H](C)[C@@](O)(O2)C(=O)C(=O)N2CCCC[C@H]2C(=O)O[C@H]([C@H](C)C[C@@H]2CC[C@@H](O)[C@H](OC)C2)CC(=O)[C@H](C)/C=C(\C)[C@@H](O)[C@@H](OC)C(=O)[C@H](C)C[C@H](C)/C=C/C=C/C=C/1C,,,,,,,,,,,,,,,,,TGI (PC-3 [23]): Active; inhibition (Mus musculus [24]): inactive; inhibition (Mus musculus [25]): Active
CCNC(=O)Nc1ccc(-c2nc3c(c(N4CCOCC4)n2)CCN(C(=O)c2ccccc2)C3)cc1,,,,,,,,,,,,,,,0.34,0.022,
Cc1c(CN2CCN(C(=O)[C@H](C)O)CC2)sc2c(N3CCOCC3)nc(-c3cnc(N)nc3)nc12,,,,,,,,,,,,,,,,,inhibition (Mus musculus [26]): Active; inhibition (Mus musculus [27]): Active
CCNC(=O)Nc1ccc(-c2nc3c(c(N4CCOC[C@@H]4C)n2)CN(c2ncccn2)CC3)cc1,62,2900,102,2.4,2.28,4.26,2.64,0.96,,,,,,,,,fraction unbound [10]: 0.03; fraction unbound [11]: 0.02; fraction unbound [12]: 0.03
CCNC(=O)Nc1ccc(-c2nc(N3CCOCC3)c3sc(C(C)(C)O)cc3n2)cc1,,,,,,,,,,,,,,,,,Ratio Ki [28]: 20
CCOC(=O)Nc1ccc(-c2nc3c(c(N4CCOCC4)n2)CCN(C(=O)c2ccccc2)C3)cc1,,,,,,,,,,,,,,,4.8,0.115,
CCNC(=O)Nc1ccc(-c2nc3c(c(N4CCOCC4)n2)CCN(C(=O)OC)C3)cc1,,,,,,,,,,,,,,,0.22,0.037,
CCNC(=O)Nc1ccc(-c2nc3c(c(N4CCOC[C@@H]4C)n2)CCN(c2nc(C)ns2)C3)cc1,32,2500,31.8,0.72,1.32,3.48,1.74,1.14,Not Active,Not Active,Not Active,Not Active,Not Active,0.069,0.23,0.0087,fraction unbound [10]: 0.02; fraction unbound [11]: 0.03; fraction unbound [12]: 0.04
CCNC(=O)Nc1ccc(-c2nc3c(c(N4CCOC[C@@H]4CC)n2)CCN(c2ncccn2)C3)cc1,,,,,,,,,Not Active,Not Active,Not Active,Not Active,Not Active,0.038,0.04,0.0015,
CCNC(=O)Nc1ccc(-c2nc3c(c(N4CCOC[C@@H]4C)n2)CCN(c2cccnn2)C3)cc1,21.8,870,45,1.7,2.64,2.04,1.14,0.438,Not Active,Not Active,Not Active,Not Active,Not Active,0.29,0.14,0.013,
CCNC(=O)Nc1ccc(-c2nc3c(c(N4CCOCC4)n2)CCN(C(=O)OC(C)(C)C)C3)cc1,,,,,,,,,,,,,,,,0.022,
CCNC(=O)Nc1ccc(-c2nc3c(c(N4CCOC[C@@H]4C)n2)CCN(c2nnc(C)o2)C3)cc1,,,,,,,,,Not Active,Not Active,Not Active,Not Active,Not Active,0.13,0.31,0.022,
CCNC(=O)Nc1ccc(-c2nc3c(c(N4CCOC[C@@H]4C)n2)CCN(c2cnccn2)C3)cc1,,,,,,,,,Not Active,Not Active,Not Active,Not Active,Not Active,0.11,0.055,0.0043,
CCNC(=O)Nc1ccc(-c2nc3c(c(N4CCOC[C@@H]4C)n2)CN(c2cnccn2)CC3)cc1,29,410,10.8,1.4,7.2,4.8,2.64,0.9,,,,,,,,,fraction unbound [10]: 0.03; fraction unbound [11]: 0.03; fraction unbound [12]: 0.04
CCNC(=O)Nc1ccc(-c2nc3c(c(N4CCOCC4)n2)CCN(S(C)(=O)=O)C3)cc1,,,,,,,,,,,,,,,0.43,0.043,
